Screening results from PubChem BioAssay.
Many of the other results were omitted from the sample, so hits are more common in it than they were.
Dynein transport = inhibitors of GR-EGFP nuclear translocation, primary screen, dynein cargo transport inhibitor project, imaging, high-content, 3617.4 mouse cells; test concentration mostly 20 µM; stimulated with dexamethasone, 1 µM; active compounds read low; z-score, hits read low; 220,000 tested, 0.47% active; AID 1381, 2008;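 active = plate z-score of nuclear minus cytoplasmic receptor signal below a set negative limit, without overly bright fluorescence or cell loss, cut at about -3.5 in these data, passing the limit was not always enough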;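 note: z-score of nuclear minus cytoplasmic ring GR-EGFP intensity difference per well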
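Buffer or medium: tetracycline-free induction medium containing charcoal-stripped FBS / Reagent: dexamethasone agonist, 1.0 µM final, for 30 min / Technique: automated 10x imaging of fixed Hoechst-stained cells / Times: induction 48 h, compound 1 h, agonist 30 min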
CHOP inh = inhibitors of CHOP promoter induction, primary screen, cell-based, unfolded protein response, luciferase reporter. AID 2732, 2010. CHO-K1 CHOP-promoter luciferase, tunicamycin-induced, 15-18 h. inhibition, % at 10 µM. 220,000 tested, 3.8% active;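 active = compounds that reduced the stress-induced luciferase reporter signal by more than about 70% of percent inhibition, limit read from the data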;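 note: 0% = tunicamycin plus vehicle and 100% = wells without tunicamycin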
T cruzi inh = inhibitors of intracellular T. cruzi growth, primary screen, luminescence, NIH3T3 host cells | T. cruzi beta-gal in NIH3T3, 90 h | inhibition, % (no concentration beside the values) | 300,000 tested, 1.4% active | AID 1885, 2009;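 active = mean inhibition across valid replicates above about 55%, limit read from the data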;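 note: signal also drops with host cell toxicity which is not excluded here; 0% = plate median of DMSO wells and 100% = zero luminescence signal; higher percent means less beta-gal luminescence so fewer parasites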
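assay system = mouse NIH/3T3 fibroblasts infected with β-gal-expressing T. cruzi Tulahuen C4 | input = 5,000 NIH/3T3 host cells per well | buffer or medium = DMEM plus 2% FBS | timing = 3 h host attachment, then at least 90 h co-culture | measured by = GalScreen luminescence, 60 min | evaluation = luminescence reflecting intracellular parasite burden, expressed as percent inhibition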
UPR CHOP act = activators of apoptotic CHOP UPR arm, primary screen, cell-based, CHO-CHOP luciferase reporter, luminescence, uHTS | AID 449763, 2010 | 330,000 tested, 0.34% active | activation, % at 10 µM | UPR activation; percent of tunicamycin response over DMSO baseline;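 active = at 10 µM dose, activation of 40% or more, normalized to positive control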;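 note: 100% = tunicamycin at 10 µg/mL and 0% = DMSO alone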
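Test system: CHO CHOP reporter cells. Input: 500 CHO-CHOP cells per well. Medium: F12 with 10% FBS. Technique: luciferase luminescence. Measure: percent activation relative to tunicamycin control. Dosing: 10 µM compound, 0.5% DMSO. Timing: 16-18 h cell attachment, then 6 h compound exposure, 37 °C.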
L major viab = Leishmania major promastigote growth inhibition, primary screen. Leishmania major promastigotes, resazurin fluorescence viability. 200,000 tested, 9% active. AID 1063, 2008. inhibition, % at 10 µM; in the data active = inhibition above about 50%;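 note: promastigotes grown with compound for 44 hours at 28 °C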
XBP1 UPR activ = activators of adaptive XBP1 UPR arm, primary screen, cell-based, CHO-XBP1 luciferase reporter, luminescence, uHTS; IRE1-XBP1 UPR activation; percent of tunicamycin response, DMSO as zero; activation, % at 20 µM; 330,000 tested, 0.33% active; AID 463104, 2010;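 active = versus positive control, 20 µM dose yields 30% or more activation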;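 note: 100% = tunicamycin at 10 µg/mL and 0% = DMSO only wells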
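incubation = overnight seeding at 37 °C, 6 h compound treatment at 37 °C | assay system = CHO-XBP1 cells stably carrying IRE1-XBP1-driven luciferase reporter | input = 1000 cells per well | detection = luciferase luminescence | dosing = single point, 20 µM final compound, 1% DMSO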
CHOP inh conf = retest of CHOP induction inhibitors, confirmation, cell-based; shares compounds with CHOP inh; inhibition, % at 10 µM; CHO-CHOP promoter luciferase reporter, tunicamycin-induced, luminescence; 2,100 tested, 45% active;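 active = mean of three repeat readings of reporter signal inhibition above a set limit, cut at about 70% in these data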;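 note: 0% = tunicamycin plus vehicle and 100% = wells lacking tunicamycin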
* hit, by the source's call.

Results for O=S(=O)(Nc1c(S(=O)(=O)c2ccccc2)c2nc3ccccc3nc2n1C1CCCCC1)c1ccccc1 ?
Dynein transport: 0.74; CHOP inh: 106*; T cruzi inh: 0; L major viab: 0; CHOP inh conf: 23

Results for CCc1nnc(NC(=O)c2sc3nc4c(cc3c2N)CCCCCC4)s1 ?
Dynein transport: 0.63; CHOP inh: 105*; T cruzi inh: -9; UPR CHOP act: 6; L major viab: -4; XBP1 UPR activ: 1; CHOP inh conf: 2

What do the screens show for `CCc1ccc(/C=c2\s/c(=C\C(=O)C(C)(C)C)[nH]c2=O)cc1`?
Dynein transport: 0.55; CHOP inh: 107*; T cruzi inh: 0; UPR CHOP act: -1; L major viab: 39; XBP1 UPR activ: 0; CHOP inh conf: 80*

What do the screens show for `Brc1ccc(C2Nc3cccc4cccc(c34)N2)s1`?
Dynein transport: 0.37; CHOP inh: 104*; L major viab: 2; CHOP inh conf: 3

Results for CCOc1ccc(C(=O)CCC(=O)NCC(=O)Nc2c(C)cccc2C)cc1 ?
UPR CHOP act: -2; XBP1 UPR activ: -4

Results for CCCCc1ccc(Nc2nc(CCC)cc(=O)[nH]2)cc1 ?
Dynein transport: -0.6; CHOP inh: 107*; T cruzi inh: -5; UPR CHOP act: 1; L major viab: 9; XBP1 UPR activ: 2; CHOP inh conf: 98*

How did COc1ccnc(CS(=O)c2nc3cc(OC(F)F)ccc3[nH]2)c1OC (stereo unspecified) do in these assays?
T cruzi inh: -13; UPR CHOP act: 0; XBP1 UPR activ: -5

What do the screens show for `CCCC(NCC(O)COc1ccc(-c2ccccc2)cc1)c1ccccc1` (stereo unspecified)?
Dynein transport: 1.4; CHOP inh: 103*; T cruzi inh: 66*; UPR CHOP act: 8; L major viab: 82*; XBP1 UPR activ: 24; CHOP inh conf: 125*

What do the screens show for `O=C(OCN1C(=O)c2ccccc2C1=O)C1CCCCC1`?
Dynein transport: -0.42; CHOP inh: 18; T cruzi inh: -5; UPR CHOP act: -2; L major viab: -2; XBP1 UPR activ: -2

How did COc1ccc(NC(=O)COC(=O)C2CC2)cc1S(=O)(=O)N1CCCCC1 do in these assays?
UPR CHOP act: 3; XBP1 UPR activ: -3

What do the screens show for `O=C1C(N2CCOCC2)=C(n2nnc3ccccc32)C(=O)c2ccccc21`?
Dynein transport: -0.38; T cruzi inh: inconclusive; UPR CHOP act: 4; L major viab: 100*; XBP1 UPR activ: -5; CHOP inh conf: 95*

What do the screens show for `Cc1ccc(O)c(C=Nc2cc(C)ccc2O)c1`?
Dynein transport: -0.02; CHOP inh: 27; T cruzi inh: 1; UPR CHOP act: 0; L major viab: 0; XBP1 UPR activ: 0

What do the screens show for `CCCN1C=CC(=C2C(=O)c3ccccc3C2=O)C=C1`?
Dynein transport: -1.4; CHOP inh: 103*; T cruzi inh: -3; UPR CHOP act: -9; L major viab: 11; XBP1 UPR activ: -6; CHOP inh conf: 126*

Results for Cc1ccc2nc(NC(=O)CN(C)S(=O)(=O)c3ccc(Br)s3)sc2c1 ?
Dynein transport: 0.24; CHOP inh: 102*; T cruzi inh: 47; UPR CHOP act: 1; L major viab: 99*; XBP1 UPR activ: -1; CHOP inh conf: 24

How did CCOc1c(O)ccc(/C=C2\SC(=S)NC2=O)c1[N+](=O)[O-] do in these assays?
Dynein transport: 1.4; CHOP inh: -7; T cruzi inh: -11; UPR CHOP act: 0; L major viab: -5; XBP1 UPR activ: -3

How did O=C(CCC(=O)OCC(=O)c1cccc([N+](=O)[O-])c1)NC1CCCCC1 do in these assays?
Dynein transport: 0.58; CHOP inh: 15; T cruzi inh: -8; UPR CHOP act: 2; XBP1 UPR activ: -1

How did CCCn1c(=O)c(C(=O)Nc2ncccc2O)c(O)c2ccccc21 do in these assays?
T cruzi inh: 4; UPR CHOP act: 1; XBP1 UPR activ: -6

Results for COCCNc1nc(CSc2ccccc2)nc2sc(C)c(C)c12 ?
Dynein transport: -0.68; CHOP inh: 52; T cruzi inh: 18; UPR CHOP act: 1; L major viab: 47; XBP1 UPR activ: 1

What do the screens show for `CN1C(=O)C(C)(C)c2cc(S(=O)(=O)N3CCCC(C(=O)NCc4ccccc4Cl)C3)ccc21` (stereo unspecified)?
T cruzi inh: -7; UPR CHOP act: 1; XBP1 UPR activ: 3

How did COC(=O)C1CCN(c2ccc([N+](=O)[O-])cc2)CC1 do in these assays?
Dynein transport: -0.7; CHOP inh: 12; T cruzi inh: -19; UPR CHOP act: 1; L major viab: -9; XBP1 UPR activ: 0

What do the screens show for `COc1ccc(C(=O)c2c(C(F)(F)F)oc3c2C(=O)c2ccccc2C3=O)cc1`?
Dynein transport: 0.39; CHOP inh: 106*; T cruzi inh: inconclusive; UPR CHOP act: -1; L major viab: 100*; XBP1 UPR activ: -3; CHOP inh conf: 117*

Results for CCN(CC)CCN1C(=O)C(=O)/C(=C(/O)c2ccc(S(=O)(=O)N3CCOCC3)cc2)C1c1ccc(C)cc1 (stereo unspecified) ?
T cruzi inh: 1; UPR CHOP act: 2; XBP1 UPR activ: -1

Results for O=C(N=C1SC2CS(=O)(=O)CC2N1c1ccccc1C(F)(F)F)C1CCCO1 (stereo unspecified) ?
T cruzi inh: -5; UPR CHOP act: 2; XBP1 UPR activ: -3
